Measured values as given in ChEMBL document CHEMBL1136740, “New active series of growth hormone secretagogues” (J Med Chem, 2003).
Non-standard residues stand in square brackets, D forms with d. Residues, ends and D or L forms follow the SMILES beside them. dTrp(2-Me) = Cc1[nH]c2ccccc2c1C[C@@H](N)C(=O)O; Aib = CC(C)(N)C(=O)O

Experiments:
Rattus norvegicus = experiment: Ratio of GH release stimulated by 300 ug/kg of compound to that of GH release stimulated by 300 ug/kg of hexarelin in infant rat (sc injection); format: functional
Outline: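 Male 10-day-old Sprague-Dawley pups, about 25 g, eight per group. Dosed sc at 300 µg/kg, with solvent as DMSO at final 1:300 dilution. Killed by decapitation 15 min later; trunk-blood plasma GH measured by RIA against the NIDDK rat standard, in ng/mL. Response compared with hexarelin at the same dose.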

[1] = biological target: T1, Growth hormone secretagogue receptor type 1 (Homo sapiens, UniProt Q92847); experiment: Binding affinity towards human pituitary Growth hormone secretagogue receptor using [125I][Tyr4]-ghrelin as radioligand
[2] = biological target: T1, Growth hormone secretagogue receptor type 1; experiment: Binding affinity towards cloned human Growth hormone secretagogue receptor type I in LLC PK-1 cells using [125I][His9]-ghrelin as radioligand; format: cell-based
Canis familiaris = experiment: Concentration in dogs after oral administration at dose of 1 mg/kg after 180 min.; format: ADME, organism-based, Canis lupus familiaris; set-up: dose 1 mg/kg, route oral; conditions: dog, in vivo, 3 h
Outline: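 Beagle dogs (4–6, 2–3 years, 11–15 kg, both sexes) dosed 1 mg/kg through an oral-gastric cannula in randomized sequence. Blood drawn from the cephalic vein at −20 min, then at 15–180 min into EDTA tubes. Plasma GH measured by canine GH RIA (sensitivity 0.4 ng/mL). Peak GH and AUC0–180 min by trapezoid method reported as mean ± SEM; sexes pooled.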

[3] = Stimulating GH secretion in dogs after oral administration at dose of 1 mg/kg

T1 sequence (Q92847 whole entry): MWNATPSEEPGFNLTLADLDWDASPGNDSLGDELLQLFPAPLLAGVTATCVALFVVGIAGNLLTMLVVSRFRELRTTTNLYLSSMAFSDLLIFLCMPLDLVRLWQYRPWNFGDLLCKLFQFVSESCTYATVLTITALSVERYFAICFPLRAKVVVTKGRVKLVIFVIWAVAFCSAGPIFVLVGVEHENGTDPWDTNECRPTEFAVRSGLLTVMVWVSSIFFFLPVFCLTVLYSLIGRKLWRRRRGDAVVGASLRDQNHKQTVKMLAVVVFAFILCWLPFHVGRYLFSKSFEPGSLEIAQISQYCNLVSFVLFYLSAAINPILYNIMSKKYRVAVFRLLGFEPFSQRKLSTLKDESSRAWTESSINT

| IC50 [1] [nM] | IC50 [2] [nM] | GH AUC 0-180 (Canis familiaris) [µg·min/L] | GH peak [3] [µg/L] | SMILES | Ratio (Rattus norvegicus) |
| --- | --- | --- | --- | --- | --- |
| – | – | – | – | CC(C)(N)C(=O)N[C@H](Cc1c[nH]c2ccccc12)C(=O)N[C@](C)(Cc1c[nH]c2ccccc12)NC=O | 0.91 |
| – | – | – | – | Cc1[nH]c2ccccc2c1C[C@@H](NC(=O)[C@@H](N)Cc1c[nH]cn1)C(=O)N[C@@H](C)C(=O)N[C@@H](Cc1c[nH]c2ccccc12)C(=O)N[C@H](Cc1ccccc1)C(=O)N[C@@H](CCCCN)C(N)=O [EXAMORELIN] (H-H[dTrp(2-Me)]AW[dF]K-NH2) | 1 |
| – | – | – | – | Cc1[nH]c2ccccc2c1C[C@H](NC=O)NC(=O)[C@@H](Cc1c(C)[nH]c2ccccc12)NC(=O)C(C)(C)N | 0.08 |
| – | – | – | – | CN[C@H](Cc1c[nH]c2ccccc12)C(=O)N[C@H](Cc1c[nH]c2ccccc12)NC=O | 0.09 |
| 1790 | 337 | – | – | NC1(C(=O)N[C@H](Cc2c[nH]c3ccccc23)C(=O)N[C@H](Cc2c[nH]c3ccccc23)NC=O)CCNCC1 | 0.95 |
| – | – | – | – | CC(C)(N)C(=O)N[C@H](Cc1c[nH]c2ccccc12)C(=O)N[C@H](Cc1c[nH]c2ccccc12)NC(=O)Cc1c[nH]c2ccccc12 | 0.16 |
| – | – | – | – | CC(C)(N)C(=O)N[C@H](Cc1c[nH]c2ccccc12)C(=O)N[C@@H](Cc1c[nH]c2ccccc12)NC=O | 0.28 |
| 20.1 | 440 | – | – | CC(=O)N[C@@H](Cc1c[nH]c2ccccc12)NC(=O)[C@@H](Cc1c[nH]c2ccccc12)NC(=O)C(C)(C)N(C)C | 0.15 |
| 25.6 | 29.5 | 262.43 | – | CNC(C)(C)C(=O)N[C@H](Cc1c[nH]c2ccccc12)C(=O)N(C)[C@H](Cc1c[nH]c2ccccc12)NC(C)=O | – |
| – | – | – | – | CC(=O)N[C@@H](Cc1c[nH]c2ccccc12)NC(=O)[C@@H](Cc1c[nH]c2ccccc12)NC(C)=O | 0.13 |
| 16.9 | 162 | 79.54 | – | CCNC(=O)N[C@@H](Cc1c[nH]c2ccccc12)NC(=O)[C@@H](Cc1c[nH]c2ccccc12)NC(=O)C(C)(C)N | – |
| – | – | – | – | CC(C)CC(=O)N[C@H](Cc1c[nH]c2ccccc12)C(=O)N[C@H](Cc1c[nH]c2ccccc12)NC=O | 0.09 |
| 21.5 | 116 | 87.06 | – | CC(C)(N)C(=O)N[C@H](Cc1c[nH]c2ccccc12)C(=O)N[C@H](Cc1c[nH]c2ccccc12)NC(=O)C1CCCCN1 (some centres undefined) | – |
| – | – | – | – | CC(C)(N)C(=O)N[C@@H](Cc1c[nH]c2ccccc12)C(=O)N[C@@H](Cc1c[nH]c2ccccc12)NC=O | 0.08 |
| – | – | – | – | CNC(C)(C)C(=O)N[C@H](Cc1c[nH]c2ccccc12)C(=O)N[C@H](Cc1c[nH]c2ccccc12)NC(=O)CCC1CCCCC1 | 0.16 |
| – | – | – | – | CNC(C)(C)C(=O)N[C@H](Cc1c[nH]c2ccccc12)C(=O)N[C@](C)(Cc1c[nH]c2ccccc12)NC(C)=O | 1 |
| 22.9 | 123 | 675.35 | 5.5 | CC(C)(N)C(=O)N[C@H](Cc1c[nH]c2ccccc12)C(=O)N[C@H](Cc1c[nH]c2ccccc12)NC=O [MACIMORELIN] | 1.31 |
| – | – | – | – | CC(=O)N[C@@H](Cc1c[nH]c2ccccc12)NC(=O)[C@@H](Cc1c[nH]c2ccccc12)NC(=O)C1(N)CCNCC1 | 0.46 |
| – | – | – | – | CNC(C)(C)C(=O)N[C@H](Cc1c[nH]c2ccccc12)C(=O)N[C@@H](Cc1c[nH]c2ccccc12)N(C)C(C)=O | 0.2 |
| – | – | – | – | Cc1[nH]c2ccccc2c1C[C@@H](NC(=O)[C@@H](Cc1c(C)[nH]c2ccccc12)NC(=O)C(C)(C)N)C(N)=O (H-[Aib]-[dTrp(2-Me)]-[dTrp(2-Me)]-NH2) | 0.89 |
| 185 | 460 | – | – | CCC(=O)N[C@@H](Cc1c[nH]c2ccccc12)NC(=O)[C@@H](Cc1c[nH]c2ccccc12)NC(=O)C(C)(C)N | 0.69 |
| 18 | – | – | – | Cc1[nH]c2ccccc2c1C[C@@H](NC(=O)[C@@H](N)Cc1cnc[nH]1)C(=O)N[C@@H](C)C(=O)N[C@@H](Cc1c[nH]c2ccccc12)C(=O)N[C@H](Cc1ccccc1)C(=O)N[C@@H](CCCCN)C(N)=O [EXAMORELIN] (H-H[dTrp(2-Me)]AW[dF]K-NH2) | – |
| – | – | – | – | O=CN[C@@H](Cc1c[nH]c2ccccc12)NC(=O)[C@@H](Cc1c[nH]c2ccccc12)NS(=O)(=O)c1ccccc1 | 0.14 |
| 391 | 1160 | – | – | O=CN[C@@H](Cc1c[nH]c2ccccc12)NC(=O)[C@@H](Cc1c[nH]c2ccccc12)NC(=O)C1CCNCC1 | 0.82 |

| IC50 [1] [nM] | IC50 [2] [nM] | GH AUC 0-180 (Canis familiaris) [µg·min/L] | GH peak [3] [µg/L] | SMILES | Ratio (Rattus norvegicus) |
| --- | --- | --- | --- | --- | --- |
| – | – | – | – | CN(C)C(C)(C)C(=O)N[C@H](Cc1c[nH]c2ccccc12)C(=O)N[C@H](Cc1c[nH]c2ccccc12)NC=O | 0.69 |
| – | – | – | – | CNC(C)(C)C(=O)N[C@H](Cc1c[nH]c2ccccc12)C(=O)N[C@H](Cc1c[nH]c2ccccc12)NC(=O)Cc1ccccc1 | 0.16 |
| – | – | – | – | CC(=O)N[C@@H](Cc1c[nH]c2ccccc12)NC(=O)[C@@H](Cc1c[nH]c2ccccc12)NC(=O)CC(C)C | 0.11 |
| 39 | 22.7 | – | – | CNC(C)(C)C(=O)N[C@H](Cc1c[nH]c2ccccc12)C(=O)N[C@H](Cc1c[nH]c2ccccc12)NC=O | 0.64 |
| – | – | – | – | CC(C)(N)C(=O)N[C@@H](Cc1c[nH]c2ccccc12)C(=O)N[C@H](Cc1c[nH]c2ccccc12)NC=O | 0.07 |
| – | – | – | – | CC(C)(N)C(=O)N[C@H](Cc1c[nH]c2ccccc12)C(=O)N[C@H](Cc1c[nH]c2ccccc12)NC(=O)CCC1CCCCC1 | 0.15 |
| – | – | 544.55 | – | CC(C)(N)C(=O)N[C@H](COCc1ccccc1)C(=O)N1CCC2(CC1)CN(S(C)(=O)=O)c1ccccc12 [IBUTAMOREN] | – |
| 59.8 | 535 | – | – | CC(C)CC(=O)N[C@@H](Cc1c[nH]c2ccccc12)NC(=O)[C@@H](Cc1c[nH]c2ccccc12)NC(=O)C(C)(C)N | 0.24 |
| – | – | – | – | CNC(C)(C)C(=O)N[C@H](Cc1c[nH]c2ccccc12)C(=O)N[C@H](Cc1c[nH]c2ccccc12)N(C)C(C)=O | 1.21 |
| 213 | 397 | – | – | CNC(C)(C)C(=O)N[C@H](Cc1c[nH]c2ccccc12)C(=O)N[C@H](Cc1c[nH]c2ccccc12)NC(=O)CC(C)C | 0.1 |
| – | – | – | – | CC(C)(N)C(=O)N[C@H](Cc1c[nH]c2ccccc12)C(=O)N[C@H](Cc1c[nH]c2ccccc12)NC(=O)Cc1ccccc1 | 0.11 |
| > 10000 | 167 | – | – | CCC(=O)N[C@@H](Cc1c[nH]c2ccccc12)NC(=O)[C@@H](Cc1c[nH]c2ccccc12)NC(=O)C(C)(C)NC | 0.93 |
| – | – | – | – | Cc1[nH]c2ccccc2c1C[C@@H](NC=O)NC(=O)[C@@H](Cc1c(C)[nH]c2ccccc12)NC(=O)C(C)(C)N | 0.12 |
| – | – | – | – | CC(=O)N[C@@H](Cc1c[nH]c2ccccc12)N(C)C(=O)[C@@H](Cc1c[nH]c2ccccc12)NC(=O)C(C)(C)N | 0.65 |
| – | – | – | – | CC(C)(N)C(=O)N[C@](C)(Cc1c[nH]c2ccccc12)C(=O)N[C@H](Cc1c[nH]c2ccccc12)NC=O | 0.12 |
| – | – | – | – | CS(=O)(=O)N[C@H](Cc1c[nH]c2ccccc12)C(=O)N[C@H](Cc1c[nH]c2ccccc12)NC=O | 0.09 |
| – | – | – | – | CNC(C)(C)C(=O)N[C@H](Cc1c[nH]c2ccccc12)C(=O)N[C@H](Cc1c[nH]c2ccccc12)NC(=O)Cc1c[nH]c2ccccc12 | 0.17 |
| > 10000 | 807 | – | – | CC(=O)N[C@@H](Cc1c[nH]c2ccccc12)NC(=O)[C@@H](Cc1c[nH]c2ccccc12)NC(=O)C1CCNCC1 | 0.53 |
| 3850 | 228 | – | – | CC(=O)N[C@@H](Cc1c[nH]c2ccccc12)NC(=O)[C@@H](Cc1c[nH]c2ccccc12)NC(=O)C(C)(C)N | 0.77 |
| 12 | 286 | – | – | Cc1[nH]c2ccccc2c1C[C@@H](NC(=O)[C@H](Cc1c[nH]cn1)NC(=O)[C@H](C)NC(=O)[C@@H](N)Cc1ccc(O)cc1)C(=O)N[C@@H](C)C(=O)N[C@@H](Cc1c[nH]c2ccccc12)C(=O)N[C@H](Cc1ccccc1)C(=O)N[C@@H](CCCCN)C(N)=O (H-YAH[dTrp(2-Me)]AW[dF]K-NH2) | – |
| 16.2 | 122 | – | – | CCOC(=O)N[C@@H](Cc1c[nH]c2ccccc12)NC(=O)[C@@H](Cc1c[nH]c2ccccc12)NC(=O)C(C)(C)N | 0.2 |
| – | – | – | – | CNC(C)(C)C(=O)N[C@H](Cc1c[nH]c2ccccc12)C(=O)N[C@H](Cc1c[nH]c2ccccc12)NC(=O)C1CCCCN1 (some centres undefined) | 0.85 |
| 74 | 58 | 85.85 | 1.1 | CNC(C)(C)C(=O)N[C@H](Cc1c[nH]c2ccccc12)C(=O)N[C@H](Cc1c[nH]c2ccccc12)NC(C)=O | 1.38 |
